Measurements taken from ChEMBL document CHEMBL1137290, “Design, synthesis, and biological evaluation of a new class of small molecule peptide mimetics targeting the melanocortin receptors” (Bioorg Med Chem Lett, 2006).

Legend:
[1] = biological target: T1, Melanocyte-stimulating hormone receptor (Homo sapiens, UniProt Q01726); assay: Displacement of [125I]NDP-alpha-MSH from human MC1R expressed in HEK293 cells; assay type: cell-based
Target sequence in this assay (Q01726 whole entry): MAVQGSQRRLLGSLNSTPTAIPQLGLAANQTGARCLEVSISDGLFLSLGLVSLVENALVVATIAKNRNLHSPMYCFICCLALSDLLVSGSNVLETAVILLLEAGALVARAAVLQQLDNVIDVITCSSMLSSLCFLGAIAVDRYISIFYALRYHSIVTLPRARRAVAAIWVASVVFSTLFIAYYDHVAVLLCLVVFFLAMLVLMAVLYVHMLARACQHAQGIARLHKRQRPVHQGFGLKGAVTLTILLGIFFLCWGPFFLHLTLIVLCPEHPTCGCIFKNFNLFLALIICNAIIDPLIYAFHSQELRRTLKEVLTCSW

Melanocortin receptor 3 [2] = biological target: T2, Melanocortin receptor 3 (Homo sapiens, UniProt P41968); assay: Displacement of [125I]NDP-alpha-MSH from human MC3R expressed in HEK293 cells; assay type: cell-based
Melanocortin receptor 4 [3] = biological target: T3, Melanocortin receptor 4 (Homo sapiens, UniProt P32245); assay: Displacement of [125I]NDP-alpha-MSH from human MC4R expressed in HEK293 cells; assay type: cell-based
Melanocortin receptor 5 [4] = biological target: T4, Melanocortin receptor 5 (Homo sapiens, UniProt P33032); assay: Displacement of [125I]NDP-alpha-MSH from human MC5R expressed in HEK293 cells; assay type: cell-based
[5] = biological target: T1, Melanocyte-stimulating hormone receptor; assay: Displacement of [125I]NDP-alpha-MSH from human MC1R expressed in HEK293 cells relative to MT-II; assay type: cell-based
Target sequence in this assay (Q01726 whole entry, looked up): as the sequence (Q01726 whole entry) above

[6] = biological target: T1, Melanocyte-stimulating hormone receptor; assay: Activity at human MC1R expressed in HEK293 cells assessed by measuring intracellular cAMP accumulation; assay type: functional, cell-based
How it was run: (§1)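 Whole HEK293 cells expressing the human melanocortin receptor were incubated with ligand, and the cAMP they produced was measured as the read-out of adenylate cyclase activation.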
Target sequence in this assay (Q01726 whole entry): as above

Melanocortin receptor 3 [7] = biological target: T2, Melanocortin receptor 3; assay: Activity at human MC3R expressed in HEK293 cells assessed by measuring intracellular cAMP accumulation; assay type: functional, cell-based; how it was run: as §1
Melanocortin receptor 5 [8] = biological target: T4, Melanocortin receptor 5; assay: Activity at human MC5R expressed in HEK293 cells assessed by measuring intracellular cAMP accumulation; assay type: functional, cell-based; how it was run: as §1
Melanocortin receptor 4 [9] = biological target: T3, Melanocortin receptor 4; assay: Activity at human MC4R expressed in HEK293 cells assessed by measuring intracellular cAMP accumulation; assay type: functional, cell-based; how it was run: as §1
[10] = biological target: T1, Melanocyte-stimulating hormone receptor; assay: Activity at human MC1R expressed in HEK293 cells assessed as activation of adenylate cyclase; assay type: functional, cell-based; design: concentration or dose not given beside the values
How it was run: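 Whole HEK293 cells expressing the human melanocortin receptor were incubated with ligand, and the cAMP they produced was measured as the read-out of adenylate cyclase activation. EC50 is the concentration giving 50% of maximal intracellular cAMP accumulation.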
Target sequence in this assay (Q01726 whole entry, looked up): as the sequence (Q01726 whole entry) above

Melanocortin receptor 3 [11] = biological target: T2, Melanocortin receptor 3; assay: Activity at human MC3R expressed in HEK293 cells assessed as activation of adenylate cyclase; assay type: functional, cell-based; design: concentration or dose not given beside the values; how it was run: as §1
Melanocortin receptor 5 [12] = biological target: T4, Melanocortin receptor 5; assay: Activity at human MC5R expressed in HEK293 cells assessed as activation of adenylate cyclase; assay type: functional, cell-based; design: concentration or dose not given beside the values; how it was run: as §1
Melanocortin receptor 4 [13] = biological target: T3, Melanocortin receptor 4; assay: Activity at human MC4R expressed in HEK293 cells assessed as activation of adenylate cyclase; assay type: functional, cell-based; design: concentration or dose not given beside the values; how it was run: as §1
Melanocortin receptor 5 [14] = biological target: T4, Melanocortin receptor 5; assay: Displacement of [125I]NDP-alpha-MSH from human MC5R expressed in HEK293 cells relative to MT-II; assay type: cell-based
How it was run: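 Binding efficiency was measured on whole HEK293 cells expressing hMC5R, by competition with 125I-NDP-α-MSH. It is the maximum radioligand displacement by the test compound divided by the maximum displacement caused by excess MT-II.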

T3 sequence (P32245 whole entry): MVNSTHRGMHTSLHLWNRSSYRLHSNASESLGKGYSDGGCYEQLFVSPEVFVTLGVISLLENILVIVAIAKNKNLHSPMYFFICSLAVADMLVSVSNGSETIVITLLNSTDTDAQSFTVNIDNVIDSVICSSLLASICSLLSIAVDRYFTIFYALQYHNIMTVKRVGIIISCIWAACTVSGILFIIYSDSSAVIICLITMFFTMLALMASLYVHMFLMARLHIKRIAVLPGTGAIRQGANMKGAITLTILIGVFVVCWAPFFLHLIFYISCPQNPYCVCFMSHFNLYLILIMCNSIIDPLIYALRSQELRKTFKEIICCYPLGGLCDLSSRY
T2 sequence (P41968 whole entry): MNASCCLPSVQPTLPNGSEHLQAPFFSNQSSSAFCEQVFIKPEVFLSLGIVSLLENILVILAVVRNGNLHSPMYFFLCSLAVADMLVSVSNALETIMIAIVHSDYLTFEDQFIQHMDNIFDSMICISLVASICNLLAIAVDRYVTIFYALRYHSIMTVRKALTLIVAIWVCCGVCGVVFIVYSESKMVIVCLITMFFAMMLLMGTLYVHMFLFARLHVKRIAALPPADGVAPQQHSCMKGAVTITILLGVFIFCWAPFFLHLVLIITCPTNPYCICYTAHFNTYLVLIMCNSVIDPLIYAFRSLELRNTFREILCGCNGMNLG
T4 sequence (P33032 whole entry): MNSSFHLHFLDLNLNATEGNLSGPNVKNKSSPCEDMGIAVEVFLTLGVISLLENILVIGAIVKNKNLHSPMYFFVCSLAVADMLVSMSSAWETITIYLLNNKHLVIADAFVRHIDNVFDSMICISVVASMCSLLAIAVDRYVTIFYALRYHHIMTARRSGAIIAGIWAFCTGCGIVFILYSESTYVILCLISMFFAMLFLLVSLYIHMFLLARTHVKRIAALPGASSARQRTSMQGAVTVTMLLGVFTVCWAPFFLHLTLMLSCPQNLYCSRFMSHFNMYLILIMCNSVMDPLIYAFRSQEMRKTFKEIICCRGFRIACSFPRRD

| Activity (Melanocortin receptor 5 [14]) [%] | SMILES | IC50 [1] [µM] | IC50 (Melanocortin receptor 3 [2]) [µM] | IC50 (Melanocortin receptor 4 [3]) [µM] | IC50 (Melanocortin receptor 5 [4]) [µM] | Activity [5] [%] | EC50 [6] [µM] | EC50 (Melanocortin receptor 3 [7]) [µM] | EC50 (Melanocortin receptor 5 [8]) [µM] | EC50 (Melanocortin receptor 4 [9]) [µM] | Activity [10] [%] | Activity (Melanocortin receptor 3 [11]) [%] | Activity (Melanocortin receptor 5 [12]) [%] | Activity (Melanocortin receptor 4 [13]) [%] |
| --- | --- | --- | --- | --- | --- | --- | --- | --- | --- | --- | --- | --- | --- | --- |
| 65 | O=C(CCc1c[nH]c2ccccc12)NCCCCCC(=O)N1C[C@@H]2CCCN2C[C@@H]1Cc1ccccc1 | > 10 | > 10 | > 10 | 0.0004 |  | > 10 | > 10 | > 10 | > 10 | 0 | 0 | 0 | 0 |
| 60 | O=C(CCC(=O)N1C[C@@H]2CCCN2C[C@H]1Cc1ccccc1)NCCc1c[nH]c2ccccc12 | > 10 | > 10 | > 10 | 0.0001 |  | > 10 | > 10 | > 10 | > 10 | 0 | 0 | 0 | 0 |
| 50 | O=C(CCC(=O)N1C[C@@H]2CCCN2C[C@@H]1Cc1ccccc1)NCCc1c[nH]c2ccccc12 | > 10 | > 10 | > 10 | 0.0005 |  | > 10 | > 10 | > 10 | > 10 | 0 | 0 | 0 | 0 |

More lines, now with the values behind:

| SMILES | Activity (Melanocortin receptor 5 [14]) [%] | IC50 [1] [µM] | IC50 (Melanocortin receptor 3 [2]) [µM] | IC50 (Melanocortin receptor 4 [3]) [µM] | IC50 (Melanocortin receptor 5 [4]) [µM] | Activity [5] [%] | EC50 [6] [µM] | EC50 (Melanocortin receptor 3 [7]) [µM] | EC50 (Melanocortin receptor 5 [8]) [µM] | EC50 (Melanocortin receptor 4 [9]) [µM] | Activity [10] [%] | Activity (Melanocortin receptor 3 [11]) [%] | Activity (Melanocortin receptor 5 [12]) [%] | Activity (Melanocortin receptor 4 [13]) [%] |
| --- | --- | --- | --- | --- | --- | --- | --- | --- | --- | --- | --- | --- | --- | --- |
| O=C(Cc1ccccc1)N1C[C@@H]2CCCN2C[C@H]1Cc1ccccc1 |  | 0.0013 | 0.005 | 0.0012 | > 10 | 90 | > 10 | > 10 | > 10 | > 10 | 0 | 0 | 0 | 0 |
| O=C(CCc1c[nH]c2ccccc12)N1C[C@@H]2CCCN2C[C@@H]1Cc1ccccc1 | 50 | > 10 | > 10 | > 10 | 0.0008 |  | > 10 | > 10 | > 10 | > 10 | 0 | 0 | 0 | 0 |
| NC(N)=NCCC[C@H](NC(=O)CCc1c[nH]c2ccccc12)C(=O)N1C[C@@H]2CCCN2C[C@@H]1Cc1ccccc1 |  | > 10 | > 10 | > 10 | 0.0001 |  | > 10 | > 10 | > 10 | > 10 |  |  |  |  |
| O=C(CCc1c[nH]c2ccccc12)N1C[C@@H]2CCCN2C[C@H]1Cc1ccccc1 |  | 0.004 | 0.0012 | > 10 | > 10 | 50 | > 10 | > 10 | > 10 | > 10 | 0 | 0 | 0 | 0 |
| N=C(N)NCCC[C@H](NC(=O)CCc1c[nH]c2ccccc12)C(=O)N1C[C@@H]2CCCN2C[C@@H]1Cc1ccccc1 | 60 |  |  |  |  |  |  |  |  |  | 20 | 0 | 0 | 0 |
| O=C(Cc1ccccc1)N1C[C@@H]2CCCN2C[C@@H]1Cc1ccccc1 |  | 0.0022 | 0.35 | > 10 | > 10 | 80 | > 10 | > 10 | > 10 | 0.0027 | 0 | 0 | 0 | 30 |
